Measured values taken from ChEMBL document CHEMBL1127799, “Derivatives of a novel cyclopeptolide. 1. Synthesis, antifungal activity, and structure-activity relationships” (1994).
≈ marks a conversion by molar mass, not a printed value.

Assays:
Assay type in all cases: functional
Rattus norvegicus [1] = species on record: Rattus norvegicus; assay: Tested for efficacy of compound in experimental vaginal candidosis (rat) after oral treatment at dosage of 2x 150 mg kg e-1
How it was run: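 Hormonally conditioned female Wistar rats (~150 g), 10 per group, given intravaginal C. albicans no. 124, 3.5×10^4 CFU in 50 μL Sabouraud's glucose broth. Oral dosing twice, 2 h before and 18 h after infection. Vaginal swabs plated on Sabouraud's glucose agar with streptomycin (0.1 mg/mL), 48 h at 37 °C. Cured when C. albicans not reisolated.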

Candida albicans [2] = assay: Tested for minimum inhibitory concentration against Candida albicans 88 (Candida albicans) at pH 6.5.
How it was run: (§1)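 Broth microdilution in malt extract broth, initial pH 6.5, 1×10^3 CFU per 0.2 mL well, from liquid-nitrogen-stored Sabouraud cultures. Compound from 0.08% stock in 5% DMSO/0.2% Tween 80, final 0.05–100 μg/mL. Visual reading after 48 h at 30 °C. MIC = lowest concentration with no detectable growth. Vehicle-only negative controls.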

Candida albicans [3] = assay: Tested for minimum subinhibitory concentration against Candida albicans 9 (Candida albicans) at pH 4.5.
How it was run: (§2)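 Malt extract broth microdilution at initial pH 4.5, 1×10^3 CFU/0.2 mL well, final compound 0.05–100 μg/mL diluted from DMSO/Tween 80 stocks. Incubation was 48 h at 30 °C with macroscopic reading. MSIC was the lowest concentration causing visible growth inhibition in at least two of three triplicates.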

[4] = system: Meyerozyma guilliermondii; assay: Tested for minimum inhibitory concentration against Candida guilliermondii 80 (C.g) at pH 4.5.
How it was run: (§3)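 Broth microdilution in malt extract broth, initial pH 4.5 or 6.5, with 1×10^3 CFU per 0.2 mL well of thawed stored cultures. Compound stocks were made in 5% DMSO/0.2% Tween 80 and diluted to final 0.05–100 μg/mL. Plates were incubated 48 h at 30 °C and read macroscopically. MIC was the lowest concentration with no detectable growth. Vehicle-only wells served as controls.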

Candida tropicalis [5] = assay: Tested for minimum subinhibitory concentration against Candida tropicalis 43 (C.t) at pH 4.5.; how it was run: as §2
Mus musculus [6] = species on record: Mus musculus; assay: Tested for efficacy of compound in experimental systemic candidosis (mouse) after oral treatment at dosage of 8 *100 mg kg e-1
How it was run: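 Systemic candidiasis: female NMRI mice (18–20 g), 10 per group, infected by intravenous injection of 10⁶ CFU C. albicans no. 124 via lateral tail vein. Oral dosing twice daily on 4 consecutive days, starting 2 h before inoculation. Efficacy taken as survival rate up to day 9 after infection.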

[7] = system: Meyerozyma guilliermondii; assay: Tested for minimum inhibitory concentration against Candida guilliermondii 80 (C.g) at pH of 6.5.; how it was run: as §3
Candida albicans [8] = assay: Tested for minimum inhibitory concentration against Candida albicans 26 (Candida albicans) at pH 6.5.; how it was run: as §1
[9] = system: Meyerozyma guilliermondii; assay: Tested for minimum subinhibitory concentration against Candida guilliermondii 80 (C.g) at pH 4.5.; how it was run: as §2
Candida tropicalis [10] = assay: Tested for minimum subinhibitory concentration against Candida tropicalis 43 (C.t) at pH 6.5.
How it was run: (§4)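 Malt extract broth microdilution, initial pH 6.5, inoculum 1×10^3 CFU per 0.2 mL well. Compound diluted from 0.08% stock (5% DMSO/0.2% Tween 80) to final 0.05–100 μg/mL. Macroscopic reading after 48 h, 30 °C. MSIC = lowest concentration giving visible growth inhibition in at least two of three triplicates. Vehicle-only negative controls.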

Rattus norvegicus [11] = assay: Tested for efficacy of compound in experimental vaginal candidosis (rat) after intraperitoneal treatment at dosage of 2x 100 mg kg e-1
How it was run: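 Female Wistar rats (~150 g; 10 per group) were hormonally conditioned and infected intravaginally with 3.5×10^4 CFU C. albicans no. 124 in 50 μL broth. Intraperitoneal dosing was given twice, 2 h before and 18 h after infection. Swabs taken one day after the last dose were plated on streptomycin Sabouraud agar (48 h, 37 °C). Cure meant failed reisolation.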

Candida albicans [12] = assay: Tested for minimum subinhibitory concentration against Candida albicans 9 (Candida albicans) at pH 6.5.; how it was run: as §4
Rattus norvegicus [13] = species on record: Rattus norvegicus; assay: Tested for efficacy of compound in experimental vaginal candidosis (rat) after tropical treatment at dosage of 9x 0.1% drug concentration
How it was run: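 Female Wistar rats (~150 g, hormonally conditioned, 10 per group) infected intravaginally with 3.5×10^4 CFU C. albicans no. 124 in 50 μL broth. Intravaginal gel, 0.2 mL, from 2 h post-inoculation, twice daily for 4 days (nine applications). Swabs plated one day after last treatment on Sabouraud's glucose agar with streptomycin, 48 h at 37 °C. Cure = no reisolation.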

Candida tropicalis [14] = assay: Tested for minimum inhibitory concentration against Candida tropicalis 43 (C.t) at pH of 6.5.; how it was run: as §3
Mus musculus [15] = species on record: Mus musculus; assay: Tested for efficacy of compound in experimental vaginal candidosis (mouse) after oral treatment at dosage of 4 x300 mg kg e-1
How it was run: (§5)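 Female NMRI mice (18–20 g; 10 per group) were hormonally conditioned and infected intravaginally with 3.5×10^4 CFU C. albicans no. 124 in 50 μL Sabouraud's glucose broth. Four doses were given by gavage or ip, at 2 h before and 2, 18 and 24 h after infection. One day after the last dose, vaginal swabs were plated on Sabouraud agar with streptomycin (0.1 mg/mL) for 48 h at 37 °C. Failed reisolation counted as cure.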

Candida albicans [16] = assay: Tested for minimum inhibitory concentration against Candida albicans 124 (Candida albicans) at pH of 4.5.; how it was run: as §3
Pichia kudriavzevii [17] = assay: Tested for minimum subinhibitory concentration against Candida krusei 132 (C.k) at pH 6.5.; how it was run: as §4
[18] = system: Meyerozyma guilliermondii; assay: Tested for minimum inhibitory concentration against Candida guilliermondii 80 (C.g) at pH of 4.5.; how it was run: as §3
Candida albicans [19] = assay: Tested for minimum subinhibitory concentration against Candida albicans 124 (Candida albicans) at pH 6.5.; how it was run: as §4
Candida albicans [20] = assay: Tested for minimum subinhibitory concentration against Candida albicans 90 (Candida albicans) at pH 6.5.; how it was run: as §4
Candida albicans [21] = assay: Tested for minimum inhibitory concentration against Candida albicans 88 (Candida albicans) at pH 4.5.; how it was run: as §3
Candida albicans [22] = assay: Tested for minimum inhibitory concentration against Candida albicans 9 (Candida albicans) at pH 4.5.; how it was run: as §3
[23] = system: Meyerozyma guilliermondii; assay: Tested for minimum subinhibitory concentration against Candida guilliermondii 80 (C.g) at pH 6.5.; how it was run: as §4
Pichia kudriavzevii [24] = assay: Tested for minimum inhibitory concentration against Candida krusei 132 (C.k) at pH 6.5.; how it was run: as §1
Candida albicans [25] = assay: Tested for minimum inhibitory concentration against Candida albicans 124 (Candida albicans) at pH of 6.5.; how it was run: as §3
Mus musculus [26] = assay: Tested for efficacy of compound in experimental vaginal candidosis (mouse) after intraperitoneal treatment at dosage of 4 x50 mg kg e-1; how it was run: as §5
Mus musculus [27] = assay: Tested for efficacy of compound in experimental vaginal candidosis (mouse) after intraperitoneal treatment at dosage of 4 x100 mg kg e-1; how it was run: as §5
Candida albicans [28] = assay: Tested for minimum inhibitory concentration against Candida albicans 124 (Candida albicans) at pH 4.5.; how it was run: as §3
Candida tropicalis [29] = assay: Tested for minimum inhibitory concentration against Candida tropicalis 43 (C.t) at pH of 4.5.; how it was run: as §3
Candida albicans [30] = assay: Tested for minimum subinhibitory concentration against Candida albicans 88 (Candida albicans) at pH 6.5.; how it was run: as §4

MIC (Candida albicans [2]): 100 µg/mL (≈ 88.8 µM)
MIC [4]: 6.25 µg/mL (≈ 5.55 µM)
MIC [7]: > 100 µg/mL
MIC (Candida albicans [8]): > 100 µg/mL
MIC (Candida tropicalis [14]): 100 µg/mL (≈ 88.8 µM)
MIC (Candida albicans [16]): 1.56 µg/mL (≈ 1.38 µM)
MIC [18]: 6.25 µg/mL (≈ 5.55 µM)
MIC (Candida albicans [21]): 12.5 µg/mL (≈ 11.1 µM)
MIC (Candida albicans [22]): 12.5 µg/mL (≈ 11.1 µM)
MIC (Pichia kudriavzevii [24]): > 100 µg/mL
MIC (Candida albicans [25]): 50 µg/mL (≈ 44.4 µM)
MIC (Candida albicans [28]): 1.56 µg/mL (≈ 1.38 µM)
MIC (Candida tropicalis [29]): 1.56 µg/mL (≈ 1.38 µM)
SMILES: CC[C@@H](C)[C@H]1C(=O)NCC(=O)N(C)[C@@H](C(C)C)C(=O)N[C@@H](Cc2ccc(OC)cc2)C(=O)O[C@H](C)C(=O)N2CCCC[C@H]2C(=O)N(C)[C@@H](C(C)C)C(=O)N[C@@H](C(C)C)C(=O)N(C)[C@@H](CC(=O)O)C(=O)N(C)[C@@H]([C@@H](C)CC)C(=O)N1C
Efficacy (Rattus norvegicus [1]): 0%
MSIC (Candida albicans [3]): 0.78 µg/mL
MSIC (Candida tropicalis [5]): 0.8 µg/mL
Efficacy (Mus musculus [6]): 40%
MSIC [9]: 0.8 µg/mL
MSIC (Candida tropicalis [10]): 6.25 µg/mL
Efficacy (Rattus norvegicus [11]): 76%
MSIC (Candida albicans [12]): 12.5 µg/mL
Efficacy (Rattus norvegicus [13]): 78%
Efficacy (Mus musculus [15]): 64%
MSIC (Pichia kudriavzevii [17]): 3.12 µg/mL
MSIC (Candida albicans [19]): 3.12 µg/mL
MSIC (Candida albicans [20]): 3.12 µg/mL
MSIC [23]: 12.5 µg/mL
Efficacy (Mus musculus [26]): 7%
Efficacy (Mus musculus [27]): 14%
MSIC (Candida albicans [30]): 3.12 µg/mL
